Data taken from ChEMBL document CHEMBL3351639, “Fluorinated analogues of marsanidine, a highly α2-AR/imidazoline I1 binding site-selective hypotensive agent. Synthesis and biological activities” (Eur J Med Chem, 2014).

What was measured:
[1] = target: T1, Alpha-2B adrenergic receptor (Homo sapiens, UniProt P18089); experiment: Displacement of [3H]RS-79948-197 from human alpha2B adrenoceptor expressed in CHO-K1 cells after 45 mins by liquid scintillation counting; type: cell-based
T1 sequence (P18089 whole entry): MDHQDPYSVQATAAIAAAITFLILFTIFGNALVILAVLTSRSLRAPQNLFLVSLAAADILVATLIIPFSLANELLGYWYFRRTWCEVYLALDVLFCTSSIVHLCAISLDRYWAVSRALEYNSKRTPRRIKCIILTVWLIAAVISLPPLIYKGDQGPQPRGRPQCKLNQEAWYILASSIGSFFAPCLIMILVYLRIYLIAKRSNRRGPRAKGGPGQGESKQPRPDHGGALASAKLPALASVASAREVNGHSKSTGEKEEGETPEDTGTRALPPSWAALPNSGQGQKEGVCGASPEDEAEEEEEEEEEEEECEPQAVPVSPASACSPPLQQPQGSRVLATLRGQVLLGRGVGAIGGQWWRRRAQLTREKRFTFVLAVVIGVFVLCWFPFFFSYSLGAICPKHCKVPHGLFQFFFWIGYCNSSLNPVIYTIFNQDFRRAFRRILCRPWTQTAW
Outline: (§1)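 Membranes from CHO-K1 cells stably expressing each human α2-AR subtype (6–10 µg protein). Used 0.2 nM [3H]RS-79948-197 and 8 serial dilutions of competitor in 50 mM potassium phosphate, pH 7.4. Non-specific binding defined with 100 µM oxymetazoline. Filtration, then scintillation counting. Run in duplicate, at least 3 repeats. One-site nonlinear fit; IC50 converted to Ki by Cheng-Prusoff.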

[2] = target: T2, Alpha-2A adrenergic receptor (Homo sapiens, UniProt P08913); experiment: Displacement of [3H]RS-79948-197 from human alpha2A adrenoceptor expressed in CHO-K1 cells after 45 mins by liquid scintillation counting; type: cell-based; outline: as §1
T2 sequence (P08913 whole entry): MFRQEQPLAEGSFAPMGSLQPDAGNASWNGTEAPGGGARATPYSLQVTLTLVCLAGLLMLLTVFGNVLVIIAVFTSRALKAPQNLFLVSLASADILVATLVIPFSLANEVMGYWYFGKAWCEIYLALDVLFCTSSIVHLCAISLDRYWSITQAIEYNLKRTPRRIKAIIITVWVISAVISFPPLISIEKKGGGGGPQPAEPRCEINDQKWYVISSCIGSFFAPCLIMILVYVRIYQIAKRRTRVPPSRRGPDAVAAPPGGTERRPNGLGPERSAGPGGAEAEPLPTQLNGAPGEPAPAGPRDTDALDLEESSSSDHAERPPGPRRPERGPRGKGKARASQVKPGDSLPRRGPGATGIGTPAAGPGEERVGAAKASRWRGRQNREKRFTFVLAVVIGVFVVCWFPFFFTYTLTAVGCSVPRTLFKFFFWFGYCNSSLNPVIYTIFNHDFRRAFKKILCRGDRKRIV

[3] = target: T2, Alpha-2A adrenergic receptor; experiment: Agonist activity at human alpha2A adrenoceptor expressed in CHO-K1 cells after 30 mins by [35S]GTPgammaS binding assay; type: functional, cell-based
Outline: (§2)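 Membranes from CHO cells stably expressing human α2A-AR (5 µg protein) were incubated with 7 or 8 serial dilutions of compound and 0.1 nM [35S]GTPγS. Buffer: 25 mM Tris, 1 mM EDTA, 5 mM MgCl2, 20 mM NaCl, 1 µM GDP, 1 mM DTT, 30 µM ascorbic acid, pH 7.4. Incubation 30 min at RT, then vacuum filtration and scintillation counting. Run in duplicate, at least 3 repeats.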

[4] = target: T3, Alpha-2A adrenergic receptor (Homo sapiens) (UniProt P08913); experiment: Intrinsic activity at human alpha2A adrenoceptor expressed in CHO-K1 cells after 30 mins by [35S]GTPgammaS binding assay relative to norepinephrine; type: functional, cell-based; outline: as §2
T3 sequence (whole entry): T2 sequence (P08913 whole entry)

SMILES: Fc1cccc2cnn(N=C3NCCN3)c12
- Ki [1]: 158 nM
- Ki [2]: 65 nM
- EC50 [3]: 200 nM
- Intrinsic activity [4]: 18%

SMILES: Fc1ccc2cnn(N=C3NCCN3)c2c1
- Ki [1]: 72 nM
- Ki [2]: 33 nM
- EC50 [3]: 38.9 nM
- Intrinsic activity [4]: 5.2%
